Measurements published in PMC6057476 (ACS chemical biology, 2018).

How the values were obtained:
Format in all cases: cell-based
MCF-7 cells = experiment: Proliferation assay; conditions: 10 nM estradiol, 24 hours
How it was run: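 MCF-7 cells in charcoal-dextran-stripped 5% FBS were given vehicle or 15 μM test compound, with or without 10 nM estradiol, starting on day 3. Cells were counted 24 h later by brightfield imaging cytometry. Fold change was taken versus vehicle control over three independent experiments, with error bars as SD.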

[1] = tested on: ER-regulated genes PTGES, PR, PS2, EGR3, IGFBP4 in MCF-7 cells; experiment: RT-qPCR of ER-regulated native genes, MCF-7; conditions: 10 nM E2, 2 hrs
How it was run: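 MCF-7 cells in charcoal-dextran-stripped 5% FBS were pretreated with test compound (15 μM, 24 h), 4-hydroxytamoxifen (1 μM, 2 h) or DMSO, then with 10 nM 17β-estradiol for 2 h. Total RNA was assayed by RT-qPCR, normalised to 36B4 and converted to fold change versus DMSO vehicle by ΔΔCt. Error bars are SD.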

[2] = tested on: transcriptome of MCF-7 cells; experiment: RNA-Seq global gene expression; conditions: MCF-7, RNA-Seq; 10 nM E2 + 1 μM 4OHT or 15 μM R4K1

Structure (SMILES)	proliferation of MCF-7 cells, estradiol (MCF-7 cells)	expression of five ER-regulated genes, estradiol [1]	reversal of E2-regulated genes of cluster 2 (226 genes) [2]	reversal of E2-regulated genes of cluster 3 (87 genes) [2]
C[C@]12CC[C@@H]3c4ccc(O)cc4CC[C@H]3[C@@H]1CC[C@@H]2O [Estradiol, 17β-estradiol]	stimulated proliferation	induced expression of each of the five genes	–	–
CC/C(=C(\c1ccc(O)cc1)c1ccc(OCCN(C)C)cc1)c1ccccc1 [4OHT, 4-hydroxytamoxifen]	–	–	reversed fully	reversed fully
